Reference: ChEMBL document CHEMBL1914352, “Design, synthesis, docking, and biological evaluation of novel diazide-containing isoxazole- and pyrazole-based histone deacetylase probes” (J Med Chem, 2011)
Active and inactive are the calls of the source. The calls are words filed in the database; no cut-off is given here.

Legend:
[1] = test system: HepG2; assay: Induction of apoptosis in human HepG2 cells assessed as cleavage of caspase 3 at 1 to 10 uM after 14 hrs by Western blot analysis; format: functional, cell-based
Method in brief: (§1)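 HepG2 cells are seeded at 2.7×10^5 cells/well in D7 medium (DMEM, 7% FBS), refed after 24 h, and after 1 h at 37 °C treated with DMSO or 1, 5 or 10 µM inhibitor. Lysis is in ice-cold 1% CHAPSO buffer (50 mM Hepes pH 7.4), 45 min at 4 °C. Immunoblots are probed for cleaved caspase 3 Asp175, acetyl-Lys373 p53, total p53 and GAPDH, detected by chemiluminescence, with band densitometry.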

[2] = target: T1, Matrix metalloproteinase-14 (Homo sapiens, UniProt P50281); assay: Inhibition of MMP14
[3] = test system: HepG2; assay: Induction of apoptosis in human HepG2 cells assessed as hyperacetylation of p53 at 1 to 10 uM by Western blot analysis; format: functional, cell-based; method in brief: as §1
[4] = target: Stromelysin-1 (Homo sapiens, UniProt P08254); assay: Inhibition of MMP3
Stromelysin-1, sequence (P08254 whole entry): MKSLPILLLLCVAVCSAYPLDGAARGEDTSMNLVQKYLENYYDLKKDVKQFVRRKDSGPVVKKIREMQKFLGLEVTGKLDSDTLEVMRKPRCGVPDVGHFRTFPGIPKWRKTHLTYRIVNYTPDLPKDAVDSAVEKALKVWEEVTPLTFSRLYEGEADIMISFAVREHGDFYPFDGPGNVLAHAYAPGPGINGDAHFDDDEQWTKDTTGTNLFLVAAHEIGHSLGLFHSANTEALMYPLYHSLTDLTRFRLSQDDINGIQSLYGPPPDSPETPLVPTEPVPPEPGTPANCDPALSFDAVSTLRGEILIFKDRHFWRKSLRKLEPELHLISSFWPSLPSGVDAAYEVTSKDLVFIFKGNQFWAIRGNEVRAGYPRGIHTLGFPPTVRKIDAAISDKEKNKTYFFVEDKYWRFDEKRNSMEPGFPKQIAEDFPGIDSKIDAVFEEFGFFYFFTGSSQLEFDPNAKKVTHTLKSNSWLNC

[5] = target: T2, Interstitial collagenase (Homo sapiens, UniProt P03956); assay: Inhibition of MMP1
T2 sequence (P03956 whole entry): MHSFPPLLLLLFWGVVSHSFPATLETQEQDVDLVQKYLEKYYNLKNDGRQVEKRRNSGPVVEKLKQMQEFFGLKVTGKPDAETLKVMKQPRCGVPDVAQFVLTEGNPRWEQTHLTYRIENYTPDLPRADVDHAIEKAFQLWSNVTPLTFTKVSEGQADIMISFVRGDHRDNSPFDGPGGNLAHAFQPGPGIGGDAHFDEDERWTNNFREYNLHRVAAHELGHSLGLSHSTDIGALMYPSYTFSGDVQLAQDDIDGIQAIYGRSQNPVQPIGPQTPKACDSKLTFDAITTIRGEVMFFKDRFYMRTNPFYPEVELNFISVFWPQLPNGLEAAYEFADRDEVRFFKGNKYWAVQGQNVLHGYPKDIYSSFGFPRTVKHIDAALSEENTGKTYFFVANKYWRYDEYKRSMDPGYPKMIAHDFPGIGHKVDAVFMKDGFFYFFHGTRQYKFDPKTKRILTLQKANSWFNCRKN

[6] = test system: HepG2; assay: Induction of apoptosis in human HepG2 cells assessed as hyperacetylation of p53 after 24 hrs by Western blot analysis; format: functional, cell-based; method in brief: as §1
[7] = test system: SH-SY5Y; assay: Neuroprotective activity against LY294002-induced stress in retinoic acid differentiated human SH-SY5Y cells assessed as cell survival at 1 uM; format: functional, cell-based
Method in brief: (§2)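 SH-SY5Y cells are differentiated for 7–8 days in 1% FBS medium with 10 µM retinoic acid, then seeded at 2×10^4 cells/well in 1% FBS medium with 5 µM RA. After 24 h they go into phenol-red-free 1% FBS/RA medium with DMSO or 0.5–50 µM inhibitor, without or with 100 µM LY294002, for 24 h. Readout: XTT viability as % survival vs vehicle, four replicates ± SD, one-way ANOVA with Dunnett.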

[8] = test system: SH-SY5Y; assay: Cytotoxicity against retinoic acid-differentiated human SH-SY5Y cells assessed as cell survival at 20 uM; format: cell-based; method in brief: as §2
[9] = target: T3, Interstitial collagenase (Homo sapiens) (UniProt P03956); assay: Inhibition of MMP1 assessed as activity remaining at […]
T3 sequence (whole entry): T2 sequence (P03956 whole entry)

[10] = target: T1, Matrix metalloproteinase-14; assay: Inhibition of MMP14 assessed as activity remaining at […]
[11] = target: Matrix metalloproteinase-9 (Homo sapiens, UniProt P14780); assay: Inhibition of MMP9 assessed as activity remaining at […]
Matrix metalloproteinase-9, sequence (P14780 whole entry): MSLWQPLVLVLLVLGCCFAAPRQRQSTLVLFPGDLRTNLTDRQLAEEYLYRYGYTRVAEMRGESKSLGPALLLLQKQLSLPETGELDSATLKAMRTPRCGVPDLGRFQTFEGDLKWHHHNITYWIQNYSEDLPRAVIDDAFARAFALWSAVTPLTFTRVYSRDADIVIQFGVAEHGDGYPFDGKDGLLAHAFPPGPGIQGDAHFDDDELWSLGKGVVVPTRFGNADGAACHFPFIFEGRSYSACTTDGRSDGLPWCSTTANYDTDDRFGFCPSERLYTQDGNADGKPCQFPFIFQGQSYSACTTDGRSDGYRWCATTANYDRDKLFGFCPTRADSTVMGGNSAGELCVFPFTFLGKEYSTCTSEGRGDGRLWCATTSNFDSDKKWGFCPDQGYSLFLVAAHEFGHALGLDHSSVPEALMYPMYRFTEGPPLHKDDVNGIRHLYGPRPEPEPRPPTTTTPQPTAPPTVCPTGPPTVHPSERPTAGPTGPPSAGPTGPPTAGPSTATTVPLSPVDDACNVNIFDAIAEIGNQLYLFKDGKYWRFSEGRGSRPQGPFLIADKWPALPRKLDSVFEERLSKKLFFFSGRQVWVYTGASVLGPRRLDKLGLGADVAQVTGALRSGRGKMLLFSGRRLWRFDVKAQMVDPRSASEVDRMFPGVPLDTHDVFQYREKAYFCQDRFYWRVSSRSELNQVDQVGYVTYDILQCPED

Row | Structure (SMILES) | Activity [1] | IC50 [2] [µM] | Activity [3] | IC50 [4] [µM] | IC50 [5] [µM] | Activity [6] | Activity [7] | Activity [8] | Activity [9] [%] | Activity [10] [%] | Activity [11] [%]
1 | [N-]=[N+]=NCc1cc(N=[N+]=[N-])cc(C(=O)Nc2ccc(-c3cc(C(=O)NCCCCCCC(=O)NO)no3)cc2)c1 | Active | 9.33 | inactive | 12.1 | 108 | inactive | – | – | – | – | –
2 | [N-]=[N+]=NCc1cc(Cn2cc(NC(=O)CCCCCCC(=O)NO)cn2)cc(N=[N+]=[N-])c1 | – | – | – | – | – | – | Active | Toxic | > 70 | > 70 | > 70
